Series [1] has as its system Influenza A virus. Briefly: Antiviral activity against Influenza A virus A/PR/8/34 (H1N1) infected in MDCK cells measured after 48 hrs post infection by plaque reduction assay. The format is functional, organism-based. The settings on record: A/Puerto Rico/8/1934(H1N1). Summed up:
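MDCK cells, 5 x 10⁵/well, grown 24 h at 37 °C, washed in serum-free DMEM, then infected with A/PR/8/34 (Cambridge lineage) at 40 PFU/well for 1 h at 37 °C. Medium held TPCK-trypsin 1 μg/mL and 0.14% BSA, with compound at varied concentrations or DMSO. Overlay was the same medium plus 1.2% Avicel. At 48 h cells were formaldehyde-fixed and toluidine-blue stained. Plaques were counted against DMSO (100%).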
On the technique in general: In a plaque reduction assay, fewer plaques than in the control indicate reduced infectivity or spread.

Series [2] can be described thus: Cytotoxicity against MDCK cells assessed as reduction in cell viability after 48 hrs by MTT assay. The format is cell-based, Canis lupus familiaris. Particulars: dog. An outline of the steps: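 MDCK cells, 2 x 10⁴/well, grown 24 h, then exposed to serial compound dilutions or DMSO in DMEM/10% FBS for 48 h at 37 °C. MTT (5 mg/mL in PBS) was added for 4 h, then cells were lysed in solubilization solution overnight at 37 °C and read at 620 nm.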
(In general: Tetrazolium dyes change colour on reduction, which living cells bring about.)

In series [3] the target is PA/PB1 (Influenza A virus (A/Puerto Rico/8/1934(H1N1)), UniProt P03431+P03433). Briefly: Inhibition of Influenza A virus 6His-tagged PA (239 to 716 residues)/GST-tagged PB1 (1 to 25 residues) protein-protein interaction expressed in Escherichia coli measured after overnight incubation by ELISA. Background: An ELISA detects its analyte on a solid surface through an enzyme-linked reagent.

A short description of series [4]: Therapeutic index, ratio of CC50 for MDCK cells to EC50 for Influenza A virus A/PR/8/34 (H1N1) infected in MDCK cells. The class given is toxicity, cell-based. Particulars: dog, read-out: Ratio CC50/EC50.

One may read the EC50 as the concentration that produces a half-maximal response. Low readings indicate greater potency, high ones weaker potency. By CC50 is commonly meant the concentration giving 50% cytotoxicity. In turn, `CSCC[C@H](N)C(=O)N[C@@H](CC(=O)O)C(=O)N[C@H](C(=O)N[C@@H](CC(N)=O)C(=O)N1CCC[C@H]1C(=O)N[C@H](C(=O)N[C@@H](CC(C)C)C(=O)N[C@@H](CC(C)C)C(=O)N[C@@H](Cc1ccccc1)C(=O)N[C@@H](CC(C)C)C(=O)N[C@@H](CCCCN)C(=O)N[C@H](C(=O)N1CCC[C@H]1C(=O)N[C@@H](C)C(=O)N[C@@H](CCC(N)=O)C(=O)O)C(C)C)[C@@H](C)O)C(C)C` came in with an EC50 in series [1] of 41 µM. In series [2], the cytotoxic concentration (CC50) at 48 h was over 100 µM.

As usually defined, the IC50 is the concentration that gives 50% inhibition. Low readings indicate greater potency, high ones weaker potency. `O=C(Nc1sc2c(c1C(=O)Nc1ccccc1O)CCCCC2)c1ccccn1` returned an IC50 in series [3] of 118 µM. In series [1], the EC50 was determined as 8.2 µM. For the same compound, the CC50 at 48 h in series [2] is over 250 µM.

Take `CC(C)(C)NC(=O)c1c(NC(=O)c2ccccc2O)sc2c1CCCCC2`: half-maximal inhibition in series [3] (IC50) required 156 µM. The same compound showed an EC50 in series [1] of over 100 µM. Further, in series [2], the CC50 at 48 h was over 250 µM.

Compound `O=C(Nc1sc2c(c1C(=O)Nc1nccs1)CCCCC2)c1ccccc1O` displayed an IC50 in series [3] of 69 µM. In addition, the EC50 in series [1] was 0.18 µM. Also, the CC50 at 48 h in series [2] was over 250 µM. The selectivity ratio in series [4] is over 1390.

As for `O=C(Nc1sc2c(c1C(=O)Nc1ccccc1O)CCCCC2)c1ccc(Cl)cc1`, the IC50 in series [3] was 26 µM. In addition, in series [1], the 50% effective concentration (EC50) worked out at 1.8 µM. The CC50 at 48 h in series [2] was 28 µM.

`O=C(Nc1sc2c(c1C(=O)NCc1ccccn1)CCCCC2)c1ccccc1O`: the IC50 in series [3] was 33 µM. For the same compound, the concentration for a half-maximal effect (EC50) in series [1] was over 100 µM. In addition, the 50% cytotoxic concentration (CC50) at 48 h in series [2] is over 250 µM.

With `O=C(Nc1sc2c(c1C(=O)Nc1ccccn1)CCCCC2)c1cccc(O)c1`, the IC50 in series [3] is 23 µM. The compound also registered a 50% effective concentration (EC50) in series [1] of 22 µM. Moreover, the CC50 at 48 h in series [2] came to 248 µM.

The compound `O=C(Nc1sc2c(c1C(=O)Nc1ccccn1)CCCCC2)c1ccccc1O` displayed an IC50 in series [3] of 15 µM. In series [1], this compound showed an EC50 of 2.6 µM. The CC50 at 48 h in series [2] was over 250 µM. In addition, the selectivity ratio in series [4] is over 96.

In series [3], `O=C(Nc1sc2c(c1C(=O)Nc1ccccn1)CCCCC2)c1ccc(O)cc1` registered an IC50 of 26 µM. Further, in series [1], a half-maximal response (EC50) required 19 µM. The CC50 at 48 h in series [2] was over 250 µM.

Compound `O=C(Nc1sc2c(c1C(=O)NC1CCCCC1)CCCCC2)c1ccccc1O` gave an IC50 in series [3] of 114 µM. This compound came in with a half-maximal effective concentration (EC50) in series [1] of over 100 µM. Besides, in series [2], the CC50 at 48 h amounted to 172 µM.

In series [3], `O=C(Nc1sc2c(c1C(=O)N1CCN(c3ccccn3)CC1)CCCCC2)c1ccccc1O` registered a half-maximal inhibitory concentration (IC50) of 197 µM. Moreover, in series [1], the EC50 was over 100 µM. Besides, the cytotoxic concentration (CC50) at 48 h in series [2] was 145 µM.

As to `O=C(Nc1sc2c(c1C(=O)NCc1ccccc1)CCCCC2)c1ccccc1O`, in series [3], the IC50 is 191 µM. The compound further displayed an EC50 in series [1] of over 100 µM. In addition, the CC50 at 48 h in series [2] stood at 172 µM.

Compound `O=C(Nc1sc2c(c1C(=O)Nc1ccc(Cl)cc1)CCCCC2)c1ccccc1O` registered an IC50 in series [3] of 18 µM. The compound further returned an EC50 in series [1] of 1.2 µM. Moreover, the cytotoxic concentration (CC50) at 48 h in series [2] was over 250 µM. Moreover, the selectivity ratio in series [4] was over 200.

Take `O=C(Nc1sc2c(c1C(=O)Nc1ccccc1)CCCCC2)c1ccccc1O`: inhibition in series [3] was half-maximal at 58 µM (IC50). It took 30 µM to reach a half-maximal effect in series [1] (EC50). In addition, the CC50 at 48 h in series [2] is over 250 µM.

As for `COc1ccccc1C(=O)Nc1sc2c(c1C(=O)Nc1ccccn1)CCCCC2`, in series [3], half-maximal inhibition (IC50) was put at 22 µM. The EC50 in series [1] turned out to be 86 µM. Besides, in series [2], the CC50 at 48 h was found to be 147 µM.

With `COc1ccccc1NC(=O)c1c(NC(=O)c2ccc(Cl)cc2)sc2c1CCCCC2`, half-maximal inhibition in series [3] (IC50) required 45 µM. Also, the EC50 in series [1] came out at 24 µM. Moreover, the cytotoxic concentration (CC50) at 48 h in series [2] is over 250 µM.

`CC(C)NC(=O)c1c(NC(=O)c2ccccc2O)sc2c1CCCCC2` displayed an IC50 in series [3] of over 200 µM. Also, the EC50 in series [1] was over 100 µM. For the same compound, the CC50 at 48 h in series [2] is over 250 µM.

Regarding `Nc1ccc(C(=O)Nc2sc3c(c2C(=O)Nc2ccccn2)CCCCC3)cc1`, 65 µM corresponded to half-maximal inhibition in series [3] (IC50). The compound further had an EC50 in series [1] of 0.26 µM. Besides, the CC50 at 48 h in series [2] is over 250 µM.

As to `Nc1ccccc1C(=O)Nc1sc2c(c1C(=O)Nc1ccccn1)CCCCC2`, in series [3], the IC50 was over 200 µM. For the same compound, in series [1], the EC50 was found to be 101 µM. The CC50 at 48 h in series [2] was over 250 µM.

Consider `COc1ccccc1C(=O)Nc1sc2c(c1C(=O)Nc1ccc(Cl)cc1)CCCCC2`, for which it took 78 µM to reach half-maximal inhibition in series [3] (IC50). Besides, in series [1], the EC50 was 82 µM. For the same compound, the CC50 at 48 h in series [2] is over 250 µM.

Compound `CN1CCN(C(=O)c2c(NC(=O)c3ccccc3O)sc3c2CCCCC3)CC1` displayed an IC50 in series [3] of over 200 µM. A half-maximal response in series [1] (EC50) required 94 µM. Moreover, the half-maximal cytotoxic concentration (CC50) at 48 h in series [2] is over 250 µM.

`O=C(Nc1sc2c(c1C(=O)Nc1ccc(F)cc1)CCCCC2)c1ccccc1O` registered an IC50 in series [3] of 20 µM. For the same compound, in series [1], the EC50 is 1.2 µM. Besides, the CC50 at 48 h in series [2] is over 250 µM. Further, the selectivity ratio in series [4] was over 200.

In series [1], `NC(=O)c1ncn([C@@H]2O[C@H](CO)[C@@H](O)[C@H]2O)n1` [RIBAVIRIN] gave an EC50 of 10 µM. For the same compound, in series [2], the CC50 at 48 h was over 250 µM.

The record behind these values is ChEMBL document CHEMBL4190233, “Exploring the cycloheptathiophene-3-carboxamide scaffold to disrupt the interactions of the influenza polymerase subunits and obtain potent anti-influenza activity” (Eur J Med Chem, 2017).
